Bioassay records as filed in PubChem BioAssay.
MEKK2wt PB1 HTS: raises or lowers MEK5 binding to wildtype human MEKK2 PB1 domain | 1.1% of 290,000 active | binding response (% of control), % at 10 µM | Q9Y2U5 | bead flow cytometry, Alexa488-MEK5 binding to MEKK2 WT; actives lie on both sides; in the data active means binding response below about 67% or above about 130%
MEKK3 PB1 HTS: raises or lowers MEK5 binding to the human MEKK3 PB1 domain. Q99759. bead-based flow cytometry, Alexa488-MEK5 binding to MEKK3; actives lie on both sides; 0 = blocked by unlabeled MEK5, 100 = vehicle. binding response (% of control), % at 10 µM. 1.4% of 290,000 active;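 active means binding response more than 3 SD above or below the average of its plate-row segment, actives on both sides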;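 further: Alexa488 bead fluorescence after subtracting the streptavidin-only scavenger bead signal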
Target sequence (Q99759 whole entry, looked up, the tested form may be a part): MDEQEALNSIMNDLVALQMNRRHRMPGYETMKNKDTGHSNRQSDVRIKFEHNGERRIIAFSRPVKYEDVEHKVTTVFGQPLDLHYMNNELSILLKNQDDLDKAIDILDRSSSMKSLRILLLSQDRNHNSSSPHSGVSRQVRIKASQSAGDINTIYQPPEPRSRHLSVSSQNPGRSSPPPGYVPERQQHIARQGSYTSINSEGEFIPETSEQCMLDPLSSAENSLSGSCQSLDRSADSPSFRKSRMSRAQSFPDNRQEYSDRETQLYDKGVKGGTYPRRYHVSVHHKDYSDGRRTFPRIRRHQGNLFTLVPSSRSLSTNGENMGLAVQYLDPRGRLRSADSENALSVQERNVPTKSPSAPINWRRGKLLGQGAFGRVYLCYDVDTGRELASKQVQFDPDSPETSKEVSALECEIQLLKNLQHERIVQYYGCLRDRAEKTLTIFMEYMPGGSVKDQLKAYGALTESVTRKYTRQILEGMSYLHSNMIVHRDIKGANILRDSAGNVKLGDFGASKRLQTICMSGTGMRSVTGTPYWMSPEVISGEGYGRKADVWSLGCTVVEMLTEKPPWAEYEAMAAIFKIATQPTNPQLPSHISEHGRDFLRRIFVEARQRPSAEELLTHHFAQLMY
MEKK2mut PB1 HTS: signal of MEK5 binding to mutant human MEKK2 PB1 domain. bead flow cytometry, Alexa488-MEK5 binding to MEKK2 mutant. AID 1530. percent response, % at 10 µM. 0.35% of 290,000 active; in the data active means percent response above about 24%, passing the limit was not always enough
Lipid droplet: modulators of hepatic lipid droplet formation; AML12 mouse hepatocytes, oleate lipid droplets, BODIPY imaging; inhibition, % at 6.5 µM; 0.4% of 240,000 active; AID 1656;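 active means lipid droplet intensity inhibited by at least 50%, with more than 500 cells counted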
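Material – mouse AML12 hepatocyte cell line, fixed after treatment · Compound dosing – one dose, 6.5 µM compound · Times – compound with oleate, overnight · Measured by – Image-based BODIPY and DAPI two-channel analysis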
MEKK2wt confirm: raises or lowers MEK5 binding to wildtype human MEKK2, retest; shares compounds with MEKK3 PB1 HTS; bead flow cytometry, Alexa488-MEK5 binding to MEKK2 WT; actives lie on both sides; binding response (% of control), % at 10 µM; 2.4% of 5,900 active; in the data active means binding response below about 16% or above about 210%; inactive means in between
MEKK2mut confirm: signal of MEK5 binding to mutant human MEKK2, retest; bead flow cytometry, Alexa488-MEK5 binding to MEKK2 mutant; shares compounds with MEKK3 PB1 HTS; 2% of 5,900 active; percent response, % at 10 µM; in the data active means percent response mostly above about 71%, no sharp cut-off; inactive means mostly below about 38%;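 further: higher means compound restores mutant binding toward wildtype level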
MEKK3 confirm: confirmation of inhibitors of MEK5 binding to human MEKK3. shares compounds with MEKK3 PB1 HTS. 1.8% of 5,900 active. binding response (% of control), % at 10 µM. bead flow cytometry, Alexa488-MEK5 binding to MEKK3; active compounds read low;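 active means binding response below 72% of control, or above a set upper limit, though filed actives all read lower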;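 further: lower values mean stronger disruption of MEK5 binding to MEKK3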
Hits are given with their value; n = inactive; x = no result given; [ ] = dose if it differs, or a comment. Rows were chosen to be rich in hits. Some 2.6% of all compounds tested hit in one or more screens of this group.

SMILES	MEKK2wt PB1 HTS	MEKK3 PB1 HTS	MEKK2mut PB1 HTS	Lipid droplet	MEKK2wt confirm	MEKK2mut confirm	MEKK3 confirm
CCN1CCN(C(=S)Nc2ccc(Cl)c(Cl)c2)CC1	62.0[inhibitor]	64.0[inhibitor]	n	n	n	n	n
C=CCn1c(SCc2cccc3ccccc23)nnc1-c1cccnc1	n	n	n	x	x	x	x
O=C(NCc1ccc(F)cc1)C1CCCN(C(=O)Nc2ccc(F)cc2)C1 (configuration not stated)	n	n	n	n	x	x	x
CCN(CC)CCCNc1nc2ccccc2c2nc(-c3ccncc3)nn12	n	n	n	x	x	x	x
CCC1(c2ccccc2)NC(=S)N(c2ccc(C)cc2)N1 (configuration not stated)	n	n	n	n	x	x	x
CCOCc1c(C(=O)OCC(=O)Nc2ccc(C)c(S(=O)(=O)N(C)C)c2)oc2ccccc12	n	135.0	n	n	n	n	n
C=CCN(Cc1nc(-c2ccccc2)no1)C(=O)c1ccco1	n	n	n	n	x	x	x
CN(C)C(=O)NCc1ccc(S(N)(=O)=O)cc1	n	39.0[inhibitor]	n	n	n	n	n
CCOC(=O)c1ccc(-c2c(-c3ccc4c(c3)OCO4)noc2C)cc1F	n	n	n	x	x	x	x
C(=C\c1ccco1)/C1=NN(c2ccccc2)C(c2ccco2)C1 (configuration not stated)	n	129.0	n	n	n	n	n
N#Cc1cc(S(=O)(=O)c2ccccc2)c(N)[nH]c1=O	n	n	n	n	x	x	x
C1=C(CCNc2ncnc3c2[nH]c2ccccc23)CCCC1	143.0	n	n	n	n	n	n
CN(C)CCN1C(=O)C2C(C(=O)Nc3cc(Cl)cc(Cl)c3)C3C=CC2(O3)C1C(=O)NC1CCCCC1 (configuration not stated)	n	n	n	n	x	x	x
Cc1ccc(S(=O)(=O)N(CC(=O)N=Nc2c(O)[nH]c3ccccc23)c2cccc(C)c2)cc1	n	150	n	n	n	n	n
Cc1ccc(CNC(=O)C(CC(C)C)OC(=O)c2ccco2)cc1 (configuration not stated)	n	n	n	n	x	x	x
O=C(CSc1n[nH]c(=O)n1Cc1ccco1)Nc1ccccc1	n	128	n	n	n	n	n
O=C(NNC1=NCCN1Cc1ccccc1)c1cccc(C(F)(F)F)c1	n	128.0	n	n	n	n	n
CC(=O)N1CCN(c2ccc(NC(=O)c3cccc(OCc4ccccc4)c3)cc2)CC1	n	n	n	x	x	x	x
COc1cc2c3nnc(-c4ccc(F)cc4)c-3cn(Cc3ccc(C)cc3)c2cc1OC	179	n	50	n	n	74	n
C#CCOCCOCCOCCNc1nc(N2CCN(C(=O)[C@H]([C@@H](C)CC)n3cc(CCCN=C(N)N)nn3)CC2)nc(N2CCN(C(=O)[C@H]([C@@H](C)CC)n3cc(CCCN=C(N)N)nn3)CC2)n1	164.0	n	n	n	n	n	n
O=C(NCCCN1CCOCC1)C1CC(=O)N(c2ccccc2)C1 (configuration not stated)	n	n	n	n	x	x	x
O=C(Nc1ccc(Cc2ccc(NC(=O)C3CC3)c(O)c2)cc1O)C1CC1	n	127	n	n	n	n	n
COc1ccc(CN(CC(O)COc2cccc3[nH]cc(C)c23)C(C)(C)C)cc1 (configuration not stated)	n	n	n	n	x	x	x
Cn1c(=NC(=O)COc2ccccc2)sc2ccccc21	n	74[inhibitor]	n	n	n	n	n
N#Cc1ccc(COC(=O)CSc2nnc(C3CCCCC3)n2N)cc1	n	n	n	x	x	x	x
SMILES	MEKK2wt PB1 HTS	MEKK3 PB1 HTS	MEKK2mut PB1 HTS	Lipid droplet	MEKK2wt confirm	MEKK2mut confirm	MEKK3 confirm
CC(C)(C)C(=O)Nc1cc(NC(=O)C(C)(C)C)cc(C(=O)NNC(=O)c2ccncc2)c1	n	n	n	x	x	x	x
CC(=O)N1CCN(c2ccc(NC(=O)c3ccc(OCc4ccccc4)cc3)cc2)CC1	n	62.0[inhibitor]	n	n	n	n	n
CCN1CCN(C(c2ccc(OC)cc2)c2nnnn2Cc2ccc3c(c2)OCO3)CC1 (configuration not stated)	n	144.0	n	n	n	n	n
O=C(NCc1cccs1)C1CCCN(c2nc3ccccc3o2)C1 (configuration not stated)	n	n	n	x	x	x	x
Cc1cccc(NC(=S)NC2CCSc3ccccc32)c1 (configuration not stated)	n	n	n	n	x	x	x
Cc1ccc2[nH]c(=O)c(C3=NN(C(=O)CCC(=O)O)C(c4cccs4)C3)c(-c3ccccc3)c2c1 (configuration not stated)	n	133	n	n	n	n	n
COc1ccc2c3c([nH]c2c1)C(C)N(CCC(=O)NN)CC3 (configuration not stated)	140	n	n	n	n	n	n
CCCCNC(=O)COc1ccccc1[N+](=O)[O-]	n	n	n	n	x	x	x
COc1ccccc1CN1C(=NC(=O)C2CCCCC2)SC2CS(=O)(=O)CC21 (configuration not stated)	n	n	n	n	x	x	x
Nc1c(C(=O)NCc2ccccc2)c2nc3ccccc3nc2n1CCCN1CCOCC1	n	n	n	n	x	x	x
CCCCCCCCCCCCN1C/C(=C\C(=O)OCC)c2ccccc2S1(=O)=O	n	n	n	n	x	x	x
COc1cc2nc(=S)n3[nH]c(CCn4c(C)nc5ccccc54)nc3c2cc1OC	n	n	n	n	x	x	x
Cc1ccc(-n2c(N)c(S(=O)(=O)c3ccccc3)c3nc4ccccc4nc32)cc1	n	n	n	n	x	x	x
COc1ccc(CN2CCC(n3nccc3NC(=O)C3CCCC3)CC2)cc1	144	n	n	n	n	n	n
CNC(=O)CCc1[nH]c2ccccc2c1Sc1ccccc1	n	160.0	n	n	n	n	n
Cc1ccc2c(c1C)NC(C(=O)O)C1CC=CC21 (configuration not stated)	39.0	n	36.0	n	n	n	n
CCOc1cc(CNCCCN2CCOCC2)cc(Br)c1OCC(=O)Nc1cccc(C(F)(F)F)c1	162.0	n	31.0	x	n	n	n
Cc1ccc2oc(=O)n(CCCOc3ccccc3)c2c1	n	125	n	x	n	n	n
CC(NC(=O)c1cc(COc2c(F)cccc2F)on1)c1cnn(-c2ccccc2)c1 (configuration not stated)	n	n	n	n	x	x	x
OCCN(CC(O)COc1ccccc1)CC(O)Cn1ccc2ccccc21 (configuration not stated)	n	134	n	n	n	n	n
COc1cc(OC)c2ccc(=O)oc2c1C(CCN1CCCC1)c1ccc2c(c1)OCO2 (configuration not stated)	n	n	n	n	x	x	x
Cc1cccc2cc(CN(CCN3CCOCC3)C(=O)Nc3ccccc3F)c(=O)[nH]c12	n	132.0	n	n	n	n	n
CC(=O)Nc1ccc(N=Cc2c(O)c(C(=O)Nc3ccccc3)cc3ccccc23)cc1	10.0[inhibitor]	n	n	x	n	n	n
COc1ccc(/C=C2\SC(=S)N(CC3CCCO3)C2=O)cc1 (configuration not stated)	n	n	n	n	x	x	x
